In ChEMBL document CHEMBL1147385, “Kinase inhibitors from Polygonum cuspidatum” (J Nat Prod, 1993):
≈ marks a conversion by molar mass, not a printed value.

Assays:
[1] = Inhibition of bovine thymus p56LCK; parameters: species or system Bos taurus
Outline: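 Partially purified p56lck from bovine thymus (through butyl-agarose step). Compounds were dissolved in DMSO, with 8% DMSO present in all assays. Emodin served as reference compound.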

Protein kinase C (PKC) = assay: Inhibition of rat brain PKC
Outline: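 Rat brain PKC, partially purified and mainly alpha/beta isoforms, acting on lysine-rich histone (30 μg). Partial activation by phosphatidylserine 8 μg/ml plus TPA 3 nM, no calcium, EGTA present, 20 mM Tris-Cl pH 7.4. Run 10 min at 30°, duplicates. Samples spotted on P81 paper, Cerenkov counted, no-enzyme blanks subtracted. IC50 from logarithmic interpolation over ten-fold dilutions, 0.16–160 μg/ml.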

## OC[C@H]1O[C@@H](Oc2ccc(/C=C\c3cc(O)cc(O)c3)cc2)[C@H](O)[C@@H](O)[C@@H]1O
[1]
  IC50: > 8 ×10² ug/ml
Protein kinase C (PKC)
  IC50: 6 µg/mL (≈ 15.4 µM)

## Oc1ccc(/C=C\c2cc(O)cc(O)c2)cc1 [CIS-RESVERATROL]
[1]
  IC50: 5 ×10¹ ug/ml
Protein kinase C (PKC)
  IC50: 3 ×10¹ ug/ml

## Cc1cc(O)c2c(c1)C(=O)c1cc(O)cc(O)c1C2=O [EMODIN]
[1]
  IC50: 10 µg/mL (≈ 37 µM)

## OC[C@H]1O[C@@H](Oc2ccc(/C=C/c3cc(O)cc(O)c3)cc2)[C@H](O)[C@@H](O)[C@@H]1O [GOB C]
[1]
  IC50: 2 ×10² ug/ml
Protein kinase C (PKC)
  IC50: 3 µg/mL (≈ 7.68 µM)

## OC[C@H]1O[C@@H](Oc2cc(O)cc(/C=C/c3ccc(O)cc3)c2)[C@H](O)[C@@H](O)[C@@H]1O [PICEID]
[1]
  IC50: 2 ×10² ug/ml
Protein kinase C (PKC)
  IC50: 2 ×10² ug/ml

## Oc1ccc(/C=C/c2cc(O)cc(O)c2)cc1 [RESVERATROL]
[1]
  IC50: 6 ×10¹ ug/ml
Protein kinase C (PKC)
  IC50: 4 ×10¹ ug/ml

## CN1CCN(CCCN2c3ccccc3Sc3ccc(C(F)(F)F)cc32)CC1 [TRIFLUOPERAZINE]
Protein kinase C (PKC)
  IC50: 30 µg/mL (≈ 73.6 µM)

## OC[C@H]1O[C@@H](Oc2cc(O)cc(/C=C\c3ccc(O)cc3)c2)[C@H](O)[C@@H](O)[C@@H]1O [Z-PICEID]
[1]
  IC50: 5 ×10² ug/ml
Protein kinase C (PKC)
  IC50: 2 ×10² ug/ml
